# STAT3 inh: STAT3 signaling inhibition; U3A cells, IL-6 STAT3-luciferase reporter, luminescence; host cell line lacks STAT1; inhibition, % at 5.5 µM; 190,000 tested, 0.89% active;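 active = inhibition above the mean inhibition across all screened compounds plus 3 SD, cut at about 44% in these data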;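 also: 0% = DMSO only wells and 100% = 100 µM nifuroxazide control wells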
# STAT1 inh: inhibitors of IFN-gamma induced STAT1 signaling | AID 920 | inhibition, % at 5.5 µM | 200,000 tested, 0.35% active | NIH 3T3 STAT1-luciferase reporter, luminescence;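 active = inhibition above a set limit, the mean inhibition across all tested compounds plus 3 SD, cut at about 34% in these data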;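 also: 0% = IFN-gamma with DMSO and 100% = IFN-gamma with 300 µM nifuroxazide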
# APP 5'UTR act: activates APP 5'UTR luciferase reporter | SH-SY5Y APP 5'UTR luciferase reporter, luminescence; zero percent = DMSO vehicle wells | activation, % at 2 µM | 190,000 tested, 1% active | AID 1276;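 active = activation above a set limit, based on mean plus 3 SD of controls, cut at about 140% in these data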
# STAT1 activator: activators of IFN-gamma induced STAT1 signaling | 200,000 tested, 2.6% active | AID 932 | activation (% of control), % at 5.5 µM | NIH 3T3 STAT1-luciferase reporter, luminescence; 100% = IFN-gamma alone, no compound;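 active = activation above the screen-wide mean activation plus 3 SD, cut at about 130% in these data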;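 also: raw ratio to IFN-gamma control signal so 100% means no change and 0% no light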
# STAT3 activator: activators of IL-6 induced STAT3 signaling. 190,000 tested, 0.91% active. AID 871. activation (% of control), % at 5.6 µM. U3A cells, IL-6 STAT3-luciferase reporter, luminescence; 100% = signal with IL-6 EC80 alone;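 active = activation above the screen-wide mean of compound activation plus 3 SD, cut at about 130% in these data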;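 also: 0% = background luminescence of wells with medium and substrate only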
#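 Detection: reporter luminescence signal / Assay system: STAT1-lacking human U3A cells, STAT3 luciferase reporter / Incubation: compound pre-incubation 1 h before IL-6, then 6 h stimulation at 37 °C / Control set: IL-6-only high control / Read-out: % activation relative to IL-6 control / Probe or stimulus: Interleukin-6, 33 ng/mL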
# NF-kB neuron act: NF-kB expression increase, human neuronal cells | NF-kB reporter expression; hits give high values | fold change at 12.5 µM | 190,000 tested, 1.6% active; in the data active = fold change above about 3.3
# STAT1 activ conf: confirmation of STAT1 signaling activators; NIH 3T3 STAT1-luciferase reporter, IFN-gamma potentiation, luminescence; 100% = IFN-gamma EC80 alone, no compound; activation (% of control), % at 5.7 µM; 1,200 tested, 97% active; AID 1262; shares compounds with STAT1 activator;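 active = activation above a set limit carried over from the earlier primary STAT1 screen, cut at about 140% in these data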;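 also: simple ratio to median IFN-gamma plus DMSO wells so 0% means no light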
# NFkB act STAT1ct: counter-screen for STAT1 activators: NF-kappaB activation | shares compounds with STAT1 activator | HEK293T NF-kB luciferase reporter, TNF-alpha stimulated, luminescence; 100% = TNF-alpha with vehicle only | activation (% of control), % at 5.7 µM | 1,200 tested, 43% active;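 active = activation above the mean of solvent-only control wells plus 3 SD, set per campaign, cut at about 130% in these data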;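 also: TNF-alpha given at a submaximal dose yielding about 80% of full reporter signal; values are well signal over median control so 100% means no change and 0% no light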
# STAT3 act STAT1c: counter-screen for STAT1 activators: human STAT3 activation; shares compounds with STAT1 activator; 1,200 tested, 46% active; activation (% of control), % at 5.7 µM; U3A cells STAT3-luciferase reporter, IL-6, luminescence; cells lack STAT1; 100 = IL-6 alone, no compound effect;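 active = activation above the solvent-only control well mean plus 3 SD, set per plate batch, cut at about 110% in these data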;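 also: 0% = no luminescence and 100% = median IL-6 plus DMSO wells; higher means more STAT3 reporter activation so hits are non-selective activators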
# Numbers without * were called inactive; . = no result shown. This is a sample that favours compounds with a hit; in the whole collection about 5.1% have one here.
SMILES,STAT3 inh,STAT1 inh,APP 5'UTR act,STAT1 activator,STAT3 activator,NF-kB neuron act,STAT1 activ conf,NFkB act STAT1ct,STAT3 act STAT1c
COc1ccc2nc(SCC(C)=O)c(C#N)cc2c1,0.8,-101.0,137.9*,190.2*,101.6,5.76*,311.8*,139.0*,92.8
COC(=O)c1ccc(/C=C(\C#N)c2ccccn2)cc1,-3.3,-114.0,147.9*,204.4*,104.1,6.98*,225.2*,158.4*,107.1
CC(C)NC(=O)NC(=O)COc1ccc(Br)cc1Br,20.3,-88.1,203.4*,178.6*,82.8,5.12*,234.9*,123.4,101.1
Cc1cc(C(F)(F)F)c(C#N)c(SCC(=O)Nc2nc3ccccc3s2)n1,-21.3,-59.7,180.1*,152.4*,120.4,0.77,260.9*,125.6,192.8*
COC(=O)C(C)N1C(=O)S/C(=C/c2cc(C)n(-c3ccccn3)c2C)C1=O (centres undefined),-8.3,-45.2,59.2,151.5*,106.8,3.56*,172.9*,133.3*,115.9*
CC(=O)Nc1ccc(N=Nc2ccc(O)cc2)cc1,6.0,-58.7,80.8,152.2*,93.0,9.15*,154.8*,124.2,110.7*
O=C(NC(=S)Nc1cnc2ccccc2c1)c1ccccc1,-21.9,-64.2,122.2,155.2*,122.6,3.97*,186.0*,123.0,132.3*
Nc1nc(CSc2nc3ccccc3[nH]2)cs1,3.3,-13.1,17.4,111.9,101.5,1.54,.,.,.
O=C(CSc1ccc(-c2cccc([N+](=O)[O-])c2)nn1)N1CCCC1,9.5,-12.6,16.9,108.3,95.9,1.11,.,.,.
CC(C)(C)c1ccc(OCc2nc(-c3ccccn3)no2)c(Br)c1,-6.1,-62.8,164.4*,158.0*,108.5,3.73*,218.7*,142.9*,130.8*
COC(=O)c1sccc1NC(=O)Nc1cccc(C)c1,-24.8,-67.8,4.8,158.7*,126.6,1.28,177.1*,133.8*,123.4*
CCOc1cc(NC2CS(=O)(=O)CC2O)c(OCC)cc1NC(=O)c1ccccc1 (centres undefined),-1.7,1.0,8.7,99.0,104.0,0.59,.,.,.
COc1ccc2c(c1)CC/C2=N\OC(=O)c1ccccc1C,12.7,-66.2,152.6*,159.3*,91.1,5.9*,181.5*,134.4*,97.9
Cc1ccc(NC(=O)c2ccc(OC(=O)COc3ccc(Cl)cc3C)cc2)cc1,-8.0,-66.4,87.8,159.2*,104.4,1.44,167.3*,127.7,118.8*
O=c1c(Br)c(Br)cnn1-c1ccccc1,25.1,-88.4,-95.5,177.1*,82.8,0.23,117.7,120.2,90.7
O=C(NC1CC1)C1=C[C@H](C2CCCCC2)C[C@H](OCc2ccc(CO)cc2)O1,.,-60.5,-0.6,158.1*,.,1.12,105.4,100.8,93.9
CCOC(=O)c1cnc2c(N=Nc3cccc(Cl)c3)c(N)nn2c1N,7.3,-2.4,-6.7,102.1,95.4,1.33,.,.,.
CNC(=O)c1ccc(-c2nc(-c3ccccc3)cs2)cc1,13.2,-79.3,71.0,168.9*,92.9,2.41,174.3*,132.0,92.4
CCN(CC)c1ccc(C(=O)Nc2ccccc2)cc1[N+](=O)[O-],8.7,-67.8,98.0,159.9*,96.3,1.55,163.1*,129.1,97.1
Cc1cc(C2=NNC(=NC3CC3)SC2)c(C)n1-c1c(C)n(C)n(-c2ccccc2)c1=O,7.9,3.1,-15.6,97.2,96.3,1.21,.,.,.
CCCN(CCC)CCNc1c(N2CCN(C(=O)OCC)CC2)c(=O)c1=O,-0.5,-2.5,4.8,102.3,102.0,1.01,.,.,.
O=Cc1cn(-c2ccccc2)nc1-c1ccc2c(c1)OCCO2,-7.6,-75.2,140.0*,159.6*,107.5,6.9*,193.4*,133.7*,109.5
CN(C)c1ccc(N/C(N)=N/c2nc(C(F)(F)F)cc(C(F)(F)F)n2)cc1,18.7,6.4,5.2,93.7,87.7,0.9,.,.,.
CC(C)c1ccc(/C=C/C(=O)N2CCCCCC2)cc1,19.1,-1.0,16.1,100.9,86.3,1.89,.,.,.
CCOc1ccc(NCC(=O)c2ccc(C)cc2)cc1,9.2,0.8,7.4,97.4,97.4,0.89,.,.,.
SMILES,STAT3 inh,STAT1 inh,APP 5'UTR act,STAT1 activator,STAT3 activator,NF-kB neuron act,STAT1 activ conf,NFkB act STAT1ct,STAT3 act STAT1c
CCc1ccc(Nc2ncc3c(n2)CC(c2ccc(OC)cc2)CC3=O)cc1 (centres undefined),3.8,-7.8,8.9,107.1,100.7,0.99,.,.,.
Cc1ccc(N=Cc2sc(O)c3ccccc23)cc1,-32.7,-114.9,192.8*,202.3*,128.8,13.1*,322.8*,153.2*,121.3*
Cc1ccc(CS/C(Nc2ccccc2C)=C(\C#N)C(N)=O)c(C)c1,-3.2,-0.2,7.0,100.2,100.7,1.45,.,.,.
Cc1cc(-c2ccc(F)cc2)nc2cc(C(N)=O)nn12,-13.8,1.1,-11.5,98.9,109.9,0.85,.,.,.
Cc1c(C(=O)O)oc2c1C(=O)CC(C)(C)C2,12.6,-5.9,-14.7,105.4,93.9,1.08,.,.,.
COc1cc(NC(=O)c2csc3c2CCCC3)ncn1,17.7,-77.3,62.4,170.8*,86.3,3.33*,192.6*,127.8,101.7
Cc1ccc(-c2csc(NC(=O)c3ccc(C)o3)n2)cc1,8.3,3.6,12.9,96.2,94.2,1.13,.,.,.
CC(/C=N/Nc1nc(C)cc(=O)[nH]1)=C\c1ccccc1,21.9,-9.0,11.6,108.7,87.7,1.25,.,.,.
Cc1cc(-n2c(C)cc(C(=O)CN3C(=O)NC4(CCCCC4C)C3=O)c2C)no1 (centres undefined),7.8,-2.0,-40.7,101.9,99.8,0.69,.,.,.
CC1CCc2c(sc(NC(=O)CSc3nc4c(c(C(F)(F)F)n3)CCc3ccccc3-4)c2C(N)=O)C1 (centres undefined),1.1,6.1,-12.4,94.5,98.6,0.85,.,.,.
COc1ccc2nc(NC(=O)Nc3ccccc3)sc2c1,24.1,-115.6,189.2*,205.2*,80.8,9.05*,280.5*,116.7,98.4
CCC(C)C(NC(N)=O)C(=O)Nc1ccc(C(=O)OC)cc1 (centres undefined),17.2,5.9,4.2,93.2,90.8,1.11,.,.,.
O=C(COC(=O)c1cccnc1Cl)NCC1CCCO1 (centres undefined),-1.8,13.6,11.6,87.4,101.2,0.99,.,.,.
O=C(NNC(=S)NCC1CCCO1)c1cccc(S(=O)(=O)N2CCOCC2)c1 (centres undefined),2.7,-1.7,-5.0,102.2,98.3,0.9,.,.,.

# From PubChem
